Measured values pooled from the literature.
Each line is one published result; the experiments were not run side by side.
Target: Homeodomain-interacting protein kinase 3 (HIPK3, Homo sapiens, UniProt Q9H422)

| SMILES | effect on | mode | technique | concentration | measurement | result |
| --- | --- | --- | --- | --- | --- | --- |
| CN1CCN(C(=O)c2ccc(NC(=O)Nc3ccc(N(C)c4ccnc(Nc5ccc(CS(C)(=O)=O)cc5)n4)cc3)cc2)CC1 | binding | – | competition with immobilised ligand | 1 µM | remaining binding | 71% |
| CO[C@@H]1[C@H](N(C)C(=O)c2ccccc2)C[C@H]2O[C@]1(C)n1c3ccccc3c3c4c(c5c6ccccc6n2c5c31)C(=O)NC4 | enzyme activity | inhibitor | – | 1 µM | inhibition | 30% |
| CCCCC(=O)Nc1ccc(-c2ccc3ncn(CCC)c(=O)c3c2)cn1 | binding | – | competition with immobilised ligand | 0.5 µM | remaining binding | 100% |
| C#Cc1cc(-c2cc(Nc3nc(N[C@@H](C)c4ccc(F)cn4)ncc3Cl)n[nH]2)ccc1C=O | enzyme activity | inhibitor | – | 0.2 µM | inhibition | 39.6% |
| Cc1ccc(NC(=O)c2ccnc(C(F)(F)F)c2)cc1-c1cc(OCCO)nc(N2CCOCC2)c1 | binding | – | competition with immobilised ligand | 1 µM | remaining binding | 98% |
| C1=C/COCc2cc(ccc2OCCN2CCCC2)Nc2nccc(n2)-c2cccc(c2)COC/1 | binding | – | – | 0.1 µM | remaining binding | 15% |
| C=CC(=O)N1CCC([C@@H]2CCNc3c(C(N)=O)c(-c4ccc(Oc5ccccc5)cc4)nn32)CC1 | enzyme activity | inhibitor | – | 1 µM | inhibition | 4% |
| CC(C)S(=O)(=O)c1ccc2nccc(Nc3ccc4sc(C5CCCC5)nc4c3)c2c1 | enzyme activity | inhibitor | – | 1 µM | activity vs control | 102% |
